# Non-standard residues stand in square brackets, D forms with d. Residues, ends and D or L forms follow the SMILES beside them. *: point of attachment. Desaminotyrosyl = O=C(CCc1ccc(O)cc1)*; NMeF = CN[C@@H](Cc1ccccc1)C(=O)O; Aib = CC(C)(N)C(=O)O; Ava = NCCCCC(=O)O; GABA = NCCCC(=O)O; βAla = NCCC(=O)O; Sar = CNCC(=O)O
# Tests used:
# Type in all cases: functional, Mus musculus
# [1] = Proliferative activity in osteoblastic MC3T3 E1 cell culture relative to OGP(10-14)
# How it was run: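 MC3T3 E1 osteoblastic cells were seeded at 2 × 10⁴ cells/well in RMEM with 10% FCS at 37 °C in CO₂/air. After 46 h in serum, they were washed, kept serum-free for 2 h, then switched to RMEM with 4% fatty-acid-free BSA, with or without peptide. The peptide was freshly dissolved at 10^-6 M, diluted, and preincubated for 30 min at 37 °C. The final concentration was 10^-13 M unless otherwise specified, with some dose-response runs.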
# [2] = (§1) Proliferative activity in fibroblastic […] cell culture relative to OGP(10-14)
# How it was run: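 Mouse NIH 3T3 fibroblasts from confluent cultures were seeded at 2 × 10⁴ cells/well in RMEM with 10% FCS at 37 °C in CO₂/air for 46 h, then washed and held serum-free for 2 h. Medium was then replaced with RMEM containing 4% fatty-acid-free BSA, with or without peptide. The peptide was dissolved at 10^-6 M, diluted, and pre-warmed for 30 min at 37 °C. The final concentration was 10^-11 M unless otherwise stated.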
# NIH3T3 = assay: as §1
# How it was run: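 NIH 3T3 fibroblasts from confluent cultures in RMEM with 10% FCS, seeded at 2 × 10⁴ cells/well, 37 °C in CO₂/air. They were kept 46 h in FCS medium, then 2 h serum-free. Medium was switched to 4% fatty-acid-free BSA RMEM ± peptide, 10^-11 M final, preincubated 30 min at 37 °C. Read-out was cell number in triplicate wells, converted to treated/control ratio against OGP(10-14) reference.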
Molecule,Relative potency [1],Relative potency [2],Relative potency (NIH3T3)
O=C1CNC(=O)[C@H](Cc2ccc(O)cc2)NC(=O)CNC(=O)[C@H](Cc2ccccc2)NC(=O)CN1,0.95,1.02,
O=C1CNC(=O)[C@@H](Cc2ccc(O)cc2)NC(=O)CNC(=O)[C@@H](Cc2ccccc2)NC(=O)CN1,1.03,1.16,
O=C1CNC(=O)[C@@H](Cc2ccccc2)NC(=O)CNC(=O)[C@@H](Cc2ccc(O)cc2)NC(=O)CN1,0.69,0.84,
O=C1CNC(=O)[C@H](Cc2ccccc2)NC(=O)CNC(=O)[C@H](Cc2ccc(O)cc2)NC(=O)CN1,0.79,1.12,
O=C(O)CNC(=O)CNC(=O)[C@H](Cc1ccccc1)NCCNC(=O)CCc1ccc(O)cc1,0.61,0.67,
O=C(O)CNCCNC(=O)[C@H](Cc1ccccc1)NC(=O)CNC(=O)CCc1ccc(O)cc1,0.78,0.8,
O=C(O)CNC(=O)CNC[C@H](Cc1ccccc1)NC(=O)CNC(=O)CCc1ccc(O)cc1,0.7,0.88,
O=C(O)CCCCNC(=O)[C@H](Cc1ccccc1)NC(=O)CNC(=O)CCc1ccc(O)cc1,0.78,0.88,
O=C(O)CNC(=O)CNC(=O)[C@H](Cc1ccccc1)NC(=O)CNCCCc1ccc(O)cc1,0.81,0.79,
N[C@H](CNCC(=O)N[C@@H](Cc1ccccc1)C(=O)NCC(=O)NCC(=O)O)Cc1ccc(O)cc1,0.92,0.87,
CN(CC(=O)O)C(=O)CNC(=O)[C@H](Cc1ccccc1)NC(=O)CNC(=O)CCc1ccc(O)cc1 (Desaminotyrosyl-GFG[Sar]-OH),0.16,0.14,
CN(CC(=O)NCC(=O)O)C(=O)[C@H](Cc1ccccc1)NC(=O)CNC(=O)CCc1ccc(O)cc1 (Desaminotyrosyl-GF[Sar]G-OH),0.15,0.11,
CN(C(=O)CNC(=O)CCc1ccc(O)cc1)[C@@H](Cc1ccccc1)C(=O)NCC(=O)NCC(=O)O (Desaminotyrosyl-G[NMeF]GG-OH),0.52,0.67,
CN(CC(=O)N[C@@H](Cc1ccccc1)C(=O)NCC(=O)NCC(=O)O)C(=O)CCc1ccc(O)cc1 (Desaminotyrosyl-[Sar]FGG-OH),0.31,0.39,
O=C(O)C[C@@H]1NC(=O)CNC(=O)[C@H](Cc2ccccc2)NC(=O)CNC(=O)[C@H](Cc2ccc(O)cc2)NC1=O (cyclo(DYGFG)),0.14,0.11,
O=C1CNC(=O)CNC(=O)[C@H](Cc2ccccc2)NC(=O)CNC(=O)[C@H](Cc2ccc(O)cc2)NC(=O)CN1 (cyclo(FGGGYG)),0.26,0.2,
O=C1CNC(=O)[C@H](Cc2ccccc2)NC(=O)[C@@H]2CCCN2C(=O)[C@H](Cc2ccc(O)cc2)NC(=O)CN1 (cyclo(FGGYP)),0.99,0.9,
O=C1CNC(=O)CNC(=O)[C@H](Cc2ccccc2)NC(=O)CNC(=O)[C@H](Cc2ccc(O)cc2)NC(=O)CCCN1 (cyclo(FGG[GABA]YG)),0.2,0.22,
O=C1CNC(=O)CNC(=O)[C@H](Cc2ccccc2)NC(=O)CNC(=O)[C@H](Cc2ccc(O)cc2)NC(=O)CCN1 (cyclo(FGG[βAla]YG)),0.36,0.37,
O=C1CNC(=O)[C@H](Cc2ccccc2)NC(=O)CNC(=O)[C@H](Cc2ccc(O)cc2)N1 (cyclo(FGYG)),0.35,0.43,
CC1(C)NC(=O)[C@H](Cc2ccc(O)cc2)NC(=O)CNC(=O)CNC(=O)[C@H](Cc2ccccc2)NC1=O (cyclo([Aib]FGGY)),0.19,0.31,
O=C1CNC(=O)CNC(=O)[C@H](Cc2ccccc2)NC(=O)CNC(=O)[C@H](Cc2ccc(O)cc2)NC(=O)CCCCN1 (cyclo([Ava]YGFGG)),0.14,0.18,
H-GGFGY-OH,0.71,0.82,
H-YGFGG-OH,1,,1
H-YPFGG-OH,0.89,0.96,

# Reference: ChEMBL document CHEMBL1135914, “Bioactive pseudopeptidic analogues and cyclostereoisomers of osteogenic growth peptide C-terminal pentapeptide, OGP(10-14)” (2002)
